Activity calls are given as the source filed them. The rule behind the calls is not given here.

What all share (settings): Homo sapiens
For assay [1], the system named is HEK293. The assay can be described thus: Inhibition of RyR2 R4496C mutant in HEK293 cells assessed as inhibition of store overload-induced calcium release at 10 uM by fura-2 AM dye based fluorescence assay. The assay is classed as cell-based. An outline of the steps: (§1)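 HEK293 cells expressing RyR2 R4496C, loaded with fura-2 AM, were followed by single-cell Ca²⁺ imaging. Cells were perfused continuously with rising drug levels (0, 3, 10, 30 µM) without pre-incubation. Read-out was the percentage of cells showing spontaneous Ca²⁺ oscillations at each concentration.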

In assay [2] the test system is HEK293. Description: Inhibition of RyR2 R4496C mutant in HEK293 cells assessed as reduction of caffeine-induced calcium release at 30 uM by fura-2 AM dye based fluorescence assay. The class given is cell-based. An outline of the steps:
(§2)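 Fura-2 ratio imaging of single HEK293 cells expressing mutant RyR2 (R4496C), perfused with compound up to 30 µM without pre-incubation. Cytosolic Ca²⁺ level was monitored, and caffeine, a RyR2 agonist, was then added to trigger Ca²⁺ release. Amplitude of the caffeine-induced release was read from the traces.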

For assay [3], the system named is HEK293. Description: Induction of cytosolic calcium level in HEK293 cells expressing RyR2 R4496C mutant at 30 uM by fura-2 AM dye based fluorescence assay. The assay is classed as functional, cell-based. An outline of the steps: as §2
Assay [4] deals with HEK293. The assay can be described thus: Inhibition of RyR2 R4496C mutant in HEK293 cells assessed as inhibition of store overload-induced calcium release at 30 uM by fura-2 AM dye based fluorescence assay. The class given is cell-based. In outline:
as §1

Assay [5] is described as follows: Inhibition of RyR2 R4496C mutant-mediated store overload-induced calcium release in HEK293 cells assessed as reduction in amplitude of spontaneous calcium oscillations by fura-2 AM dye based fluorescence assay. The class given is cell-based. An outline of the steps:
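Single-cell fura-2 ratio traces were recorded in R4496C RyR2-expressing HEK293 cells. Cells were perfused continuously with increasing concentrations (0, 3, 10, 30 µM) without pre-incubation. The amplitude of spontaneous Ca²⁺ oscillations was compared before and after each addition.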

One may read the inhibition as how much of the control response was suppressed. In general, IC50 refers to the point on the concentration scale where inhibition reaches its midpoint. `COc1cc(O)ccc1OCCNCC(O)COc1cccc2[nH]c3ccccc3c12` (stereo not given): the inhibition in the assay with HEK293 [1] amounted to 10%. In addition, in the assay on HEK293 [2], the inhibition entry was “inactive”. Moreover, the outcome in the assay with HEK293 [3] was inactive. In addition, the inhibition entry with HEK293 [4] is “Active”. Besides, in assay [5], the IC50 was found to be 10.4 µM.
In the case of `COc1ccc(O)cc1OCCNCC(O)COc1cccc2[nH]c3ccccc3c12` (stereo not given), the inhibition turned out to be 10% in the assay on HEK293 [1] and 80% with HEK293 [4]. Further, the inhibition result in the assay with HEK293 [2] is “inactive”. For the same compound, the outcome in the assay with HEK293 [3] was inactive. Also, in assay [5], the IC50 stood at 19.4 µM.
`COc1ccccc1OCCNCC(O)COc1c(O)ccc2[nH]c3ccccc3c12` (stereo not given): the inhibition with HEK293 [1] was found to be 70%. Besides, the inhibition result with HEK293 [2] and with HEK293 [4] was “Active” each time. Further, the result with HEK293 [3] was Active. Besides, the half-inhibitory concentration (IC50) in assay [5] came to 9.4 µM.
